How the values were obtained:
Mus musculus [1] = test: Maximal metrazole seizures was determined for the inhibition of hind limb tonus in mouse 1 hr after po dosing; assay type: functional; details: Hindlimb
Method in brief: (§1)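 Oral dosing, with seizures assessed 1 h later. The endpoint is inhibition of hind limb tonus, expressed as ED50 in mg/kg po.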

Mus musculus [2] = test: Maximal electroshock seizures was determined for the inhibition of hind limb tonus in mouse by 1 hr after po dose; assay type: functional; details: Hindlimb; method in brief: as §1
[3] = Tested for the neurotoxicity in mouse rotarod test was reported 1 hr after po dosing; assay type: toxicity, organism-based; details: in vivo
Method in brief: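 Trained mice were placed on a rotating rod 1 h after oral dosing. TD50 (mg/kg) is the dose at which 50% of animals fall off the rod, reported with its range.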

Rattus norvegicus = test: Maximal electroshock seizures determined for the inhibition of hind limb tonus in rat 1 hr after po dosing; assay type: functional; details: Hindlimb; method in brief: as §1
[4] = Tested for the neurotoxicity in mouse rotarod test was reported 2 hr after po dosing; assay type: toxicity, organism-based; details: in vivo

Structure (SMILES) | ED50 (Mus musculus [1]) [mg/kg] | ED50 (Mus musculus [2]) [mg/kg] | TD50 at 1 h [3] [mg/kg] | ED50 (Rattus norvegicus) [mg/kg] | TD50 at 2 h [4] [mg/kg]
CN(C1=NCCN1)c1nnc(-c2ccccc2C(F)(F)F)s1 | > 100 | > 100 |  |  | 
FC(F)(F)c1ccccc1-c1nnc(NC2=NCCN2)s1 | > 100 | > 100 |  |  | 
C/N=C(\N)Nc1nnc(-c2ccccc2C(F)(F)F)s1 | 44 | 49 | > 400 |  | 
CCCC/N=C(\N)Nc1nnc(-c2ccccc2C(F)(F)F)s1 | 225 | 142 |  |  | 
N=C(N)Nc1nnc(-c2ccccc2C(F)(F)F)s1 | 45 | 27 | 384 | 22 | 
CN(C)CCC/N=C(\N)Nc1nnc(-c2ccccc2C(F)(F)F)s1 | > 100 | > 100 |  |  | 
COCCC/N=C(\N)Nc1nnc(-c2ccccc2C(F)(F)F)s1 | 78 | > 100 |  |  | 
N=C(NCc1ccccc1)Nc1nnc(-c2ccccc2C(F)(F)F)s1 | > 100 | > 100 |  |  | 
CN(N)c1nnc(-c2ccc(-c3ccccc3)cc2)s1 | 27 | 18 |  | 16 | > 1000
NC(=O)N1c2ccccc2C=Cc2ccccc21 [CARBAMAZEPINE] | 11 | 20 |  | 4 | 
CCC1(c2ccccc2)C(=O)NC(=O)NC1=O [PHENOBARBITAL] | 4 | 12 |  | 9 | 
O=C1NC(=O)C(c2ccccc2)(c2ccccc2)N1 [PHENYTOIN] | 8 | 8 |  | 14 | 

Source: ChEMBL document CHEMBL1123753, “Substituted 1,3,4-thiadiazoles with anticonvulsant activity. 3. Guanidines” (J Med Chem, 1987)
